Measured values published in ChEMBL document CHEMBL2029337, “Synthesis and antimicrobial activities of structurally novel S,S'-bis(heterosubstituted) disulfides” (Bioorg Med Chem Lett, 2012).
≈ marks a conversion by molar mass, not a printed value. Calls of active or inactive are those of the source. The rule behind the calls is not given here.

How the values were obtained:
[1] = test system: Bartonella sp.; test: Antibacterial activity against Bartonella ssp. […] by agar dilution method; format: functional
[2] = test system: Escherichia coli; test: Antibacterial activity against Escherichia coli K-12 […] by agar dilution method; format: functional, organism-based
[3] = test system: Staphylococcus aureus; test: Antibacterial activity against methicillin-susceptible Staphylococcus aureus ATCC 25923 […] by agar dilution method; format: functional
[4] = test system: Staphylococcus aureus; test: Antibacterial activity against methicillin-resistant Staphylococcus aureus ATCC 43300 […] by agar dilution method; format: functional
[5] = Antibacterial activity against Francisella tularensis subspecies holarctica LVS after 48 hrs by broth dilution method; format: functional, Francisella tularensis subsp. holarctica LVS
[6] = test system: Staphylococcus aureus; test: Antibacterial activity against methicillin-susceptible Staphylococcus aureus ATCC 25923 assessed as reduction in bacterial counts at 2 ug/mL after overnight incubation […] (reference value: 7.60 x 10^8 cfu/mL); format: functional
In short: (§1)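 Viability count assay against S. aureus ATCC 25923. All tubes started at 10⁵ cfu/mL, and viable bacteria were counted before and after incubation with disulfide at the line's concentration. Tubes without disulfide served as the growth reference. Performed in triplicate.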

[7] = test system: Staphylococcus aureus; test: Antibacterial activity against methicillin-resistant Staphylococcus aureus ATCC 43300 assessed as reduction in bacterial counts at 2 ug/mL after overnight incubation by […] (reference value: 4.02 x 10^8 cfu/mL); format: functional
[8] = test system: Staphylococcus aureus; test: Antibacterial activity against methicillin-susceptible Staphylococcus aureus ATCC 25923 assessed as reduction in bacterial counts at 4 ug/mL after overnight incubation […] (reference value: 7.60 x 10^8 cfu/mL); format: functional; in short: as §1
[9] = test system: Staphylococcus aureus; test: Antibacterial activity against methicillin-resistant Staphylococcus aureus ATCC 43300 assessed as reduction in bacterial counts at 4 ug/mL after overnight incubation by […] (reference value: 4.02 x 10^8 cfu/mL); format: functional
[10] = test system: Staphylococcus aureus; test: Antibacterial activity against methicillin-resistant Staphylococcus aureus ATCC 43300 assessed as growth inhibition at 50 ug after 24 hrs by agar-diffusion assay in presence of cystine; format: functional, organism-based
[11] = test system: Staphylococcus aureus; test: Antibacterial activity against methicillin-resistant Staphylococcus aureus ATCC 43300 assessed as growth inhibition at 1 mg after 24 hrs by agar-diffusion assay; format: functional, organism-based
In short: (§2)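 Kirby-Bauer well diffusion on an MRSA lawn (0.5 McFarland suspension swabbed onto tryptic soy agar). Four test agents sat in wells equidistant from a centre well holding 1 mg of additive in DMSO; a DMSO-only centre well served as vehicle control. After overnight incubation at 37 °C, the inhibition zones were examined for size or shape change.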

[12] = test system: Staphylococcus aureus; test: Membrane disrupting activity in methicillin-resistant Staphylococcus aureus ATCC 43300 by scanning electron microscopy; format: functional, organism-based
In short: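 Scanning electron microscopy of MRSA cells before and after disulfide treatment during Kirby-Bauer agar diffusion experiments, assessing external cell morphology and cell-wall integrity.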

[13] = test system: Candida albicans; test: Antifungal activity against Candida albicans assessed as reduction in viability by trypan blue staining; format: functional
In short: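 C. albicans was exposed in YNB to a 1, 0.5, 0.25 and 0.125 series, following the NCCLS fungal protocol. Non-viable cells were stained with trypan blue and counted in a cell-counting chamber under a microscope at 40X. Controls were untreated cells in YNB and cells heat-killed in PBS (boiled 5 min).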

[14] = Cytotoxicity against bovine primary aortic endothelial cells at 20 ug/mL after 48 hrs by MTT assay; format: cell-based, Bos taurus; details: cattle, endothelial cell
In short: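 Primary bovine aortic endothelial cells were kept in EBM-2 with 10% FBS and penicillin/streptomycin at 37 °C under 5% CO₂. Cells were trypsinized, counted and plated in 96-well dishes, then treated for 48 h. MTT was added and formazan dissolved in DMSO; absorbance was read at 540 nm with 660 nm background. Viability is expressed as percent of untreated control.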

[15] = test system: Staphylococcus aureus; test: Antibacterial activity against methicillin-resistant Staphylococcus aureus ATCC 43300 assessed as growth inhibition at 50 ug after 24 hrs by agar-diffusion assay in presence of CoA; format: functional, organism-based; in short: as §2
[16] = test system: Staphylococcus aureus; test: Antibacterial activity against methicillin-resistant Staphylococcus aureus ATCC 43300 assessed as growth inhibition at 50 ug after 24 hrs by agar-diffusion assay in presence of GSH; format: functional, organism-based; in short: as §2
[17] = test system: Staphylococcus aureus; test: Antibacterial activity against methicillin-resistant Staphylococcus aureus ATCC 43300 assessed as growth inhibition at 50 ug after 24 hrs by agar-diffusion assay in presence of glycine; format: functional, organism-based; in short: as §2
[18] = test system: Staphylococcus aureus; test: Antibacterial activity against methicillin-resistant Staphylococcus aureus ATCC 43300 assessed as growth inhibition at 50 ug after 24 hrs by agar-diffusion assay in presence of lysine; format: functional, organism-based; in short: as §2
[19] = test system: Staphylococcus aureus; test: Antibacterial activity against methicillin-resistant Staphylococcus aureus ATCC 43300 assessed as growth inhibition at 50 ug after 24 hrs by agar-diffusion assay in presence of valine; format: functional, organism-based; in short: as §2
[20] = test system: Staphylococcus aureus; test: Antibacterial activity against methicillin-resistant Staphylococcus aureus ATCC 43300 assessed as growth inhibition at 50 ug after 24 hrs by agar-diffusion assay in presence of iPrSSiPr; format: functional, organism-based; in short: as §2
[21] = test system: Staphylococcus aureus; test: Antibacterial activity against methicillin-resistant Staphylococcus aureus ATCC 43300 assessed as growth inhibition at 50 ug after 24 hrs by agar-diffusion assay in presence of PPh3; format: functional, organism-based; in short: as §2

## CC(C)OSSOC(C)C
[1]
  Activity: inactive
[2]
  Activity: inactive
[3]
  MIC: 1 µg/mL (≈ 5.49 µM)
[4]
  MIC: 0.5 µg/mL (≈ 2.74 µM)
[5]
  MIC: 4 µg/mL (≈ 21.9 µM)
[6]
  Activity: 3.86 ×10⁴ CFU/ml
[7]
  Activity: >1.2 ×10⁶ CFU/ml
[8]
  Activity: 2.04 ×10³ CFU/ml
[9]
  Activity: 2.88 ×10³ CFU/ml
[10]
  growth inhibition (GI): inactive
[11]
  growth inhibition (GI): Active
[12]
  Activity: inactive
[13]
  MIC: 0.5 µg/mL (≈ 2.74 µM)
[14]
  Activity: Non-toxic
[15]
  growth inhibition (GI): inactive
[16]
  growth inhibition (GI): inactive
[17]
  growth inhibition (GI): Active
[18]
  growth inhibition (GI): Active
[19]
  growth inhibition (GI): Active
[20]
  growth inhibition (GI): Active
[21]
  growth inhibition (GI): Active
